Calls of active or inactive are those of the source. The rule behind the calls is not given here.

In experiment [1] the test system is Cyberlindnera jadinii. Kind of experiment: Antifungal activity against Candida utilis ATCC 9950 at 1.4 mol by disk diffusion method. The experiment is classed as functional. The gist of the method: (§1)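 Compound dissolved in MeOH, applied to a 6 mm filter-paper disk and air-dried. Disk placed on an agar plate overgrown with the test organism. Growth-inhibition zone measured from the outer edge of the disk.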

Experiment [2] has as its system Escherichia coli. Kind of experiment: Antibacterial activity against Escherichia coli ATCC 11775 at 1.2 mol by disk diffusion method. The experiment is classed as functional. The gist of the method:
as §1

Experiment [3] deals with Micrococcus luteus. Kind of experiment: Antibacterial activity against Micrococcus luteus ATCC 49732 at 1.2 mol by disk diffusion method. The experiment is classed as functional. In a few lines: as §1
Experiment [4] deals with Cyberlindnera jadinii. The experiment in a line: Antifungal activity against Candida utilis ATCC 9950 at 1.2 mol by disk diffusion method. The experiment is classed as functional. The gist of the method: as §1
The subject of experiment [5] is Saccharomyces cerevisiae. Kind of experiment: Antifungal activity against Saccharomyces cerevisiae ATCC 9763 at 1.2 mol by disk diffusion method. The experiment is classed as functional. The gist of the method:
as §1

For experiment [6], the system named is Escherichia coli. The experiment in a line: Antibacterial activity against Escherichia coli ATCC 11775 at 0.7 mol by disk diffusion method. The experiment is classed as functional, organism-based. In a few lines:
as §1
For orientation: A growth-free zone around the sample is the usual read-out of agar diffusion tests.

For experiment [7], the system named is Micrococcus luteus. Kind of experiment: Antibacterial activity against Micrococcus luteus ATCC 49732 at 0.7 mol by disk diffusion method. The experiment is classed as functional, organism-based. In a few lines:
as §1

Experiment [8] deals with Cyberlindnera jadinii. The experiment in a line: Antifungal activity against Candida utilis ATCC 9950 at 0.7 mol by disk diffusion method. The experiment is classed as functional, organism-based. The gist of the method: as §1
The subject of experiment [9] is Saccharomyces cerevisiae. The experiment in a line: Antifungal activity against Saccharomyces cerevisiae ATCC 9763 at 0.7 mol by disk diffusion method. The experiment is classed as functional, organism-based. In a few lines: as §1
Experiment [10] has as its system Escherichia coli. Kind of experiment: Antibacterial activity against Escherichia coli ATCC 11775 at 1.5 mol by disk diffusion method. The experiment is classed as functional. The gist of the method: as §1
Experiment [11] relates to Micrococcus luteus. The experiment in a line: Antibacterial activity against Micrococcus luteus ATCC 49732 at 1.5 mol by disk diffusion method. The experiment is classed as functional. In a few lines:
as §1

For experiment [12], the system named is Cyberlindnera jadinii. Kind of experiment: Antifungal activity against Candida utilis ATCC 9950 at 1.5 mol by disk diffusion method. The experiment is classed as functional. In a few lines: as §1
Experiment [13] has as its system Saccharomyces cerevisiae. Kind of experiment: Antifungal activity against Saccharomyces cerevisiae ATCC 9763 at 1.5 mol by disk diffusion method. The experiment is classed as functional. In a few lines: as §1
Experiment [14] concerns Escherichia coli. The experiment in a line: Antibacterial activity against Escherichia coli ATCC 11775 at 1.3 mol by disk diffusion method. The experiment is classed as functional. The gist of the method:
as §1

In experiment [15] the test system is Micrococcus luteus. The experiment in a line: Antibacterial activity against Micrococcus luteus ATCC 49732 at 1.3 mol by disk diffusion method. The experiment is classed as functional. In a few lines:
as §1

Experiment [16] has as its system Cyberlindnera jadinii. Kind of experiment: Antifungal activity against Candida utilis ATCC 9950 at 1.3 mol by disk diffusion method. The experiment is classed as functional. The gist of the method:
as §1

Experiment [17] relates to Saccharomyces cerevisiae. The experiment in a line: Antifungal activity against Saccharomyces cerevisiae ATCC 9763 at 1.3 mol by disk diffusion method. The experiment is classed as functional. In a few lines: as §1
In experiment [18] the test system is Escherichia coli. Kind of experiment: Antibacterial activity against Escherichia coli ATCC 11775 at 0.9 mol by disk diffusion method. The experiment is classed as functional, organism-based. The gist of the method: as §1
In experiment [19] the test system is Micrococcus luteus. The experiment in a line: Antibacterial activity against Micrococcus luteus ATCC 49732 at 0.9 mol by disk diffusion method. The experiment is classed as functional, organism-based. The gist of the method:
as §1

Experiment [20] concerns Cyberlindnera jadinii. The experiment in a line: Antifungal activity against Candida utilis ATCC 9950 at 0.9 mol by disk diffusion method. The experiment is classed as functional, organism-based. The gist of the method: as §1
The subject of experiment [21] is Saccharomyces cerevisiae. Kind of experiment: Antifungal activity against Saccharomyces cerevisiae ATCC 9763 at 0.9 mol by disk diffusion method. The experiment is classed as functional, organism-based. The gist of the method: as §1

Regarding `C=CC(C)(C)[C@@]12CCN(C)[C@@H]1N(C(C)=O)c1cc(Br)ccc12` [FLUSTRAMINE F], the “inhibition zone (IZ)” value in the experiment with Cyberlindnera jadinii [1] is given as 18 mm.

On to `CC(C)=CCc1cc(Br)c2c(c1O)[C@]1(CC=C(C)C)CCN(C)[C@@H]1N2` [FLUSTRAMINE L], for which the “inhibition zone (IZ)” value stood at 24 mm with Escherichia coli [2], 25 mm with Micrococcus luteus [3], 30 mm with Cyberlindnera jadinii [4] and 20 mm in the experiment with Saccharomyces cerevisiae [5].

As for `C=CC(C)(C)[C@@]12CCN(C)[C@@H]1N(Cc1cc(Br)c3c(c1O)[C@]1(C/C=C(\C)CCC=C(C)C)CCN(C)[C@@H]1N3)c1cc(Br)ccc12`, the “inhibition zone (IZ)” value in the experiment on Escherichia coli [6], in the experiment on Micrococcus luteus [7], with Cyberlindnera jadinii [8] and with Saccharomyces cerevisiae [9] was “inactive” each time.

On to `CC(C)=CC[C@@]12CCN(C)[C@@H]1Nc1c(Br)ccc(O)c12` [FLUSTRAMINE I], for which the “inhibition zone (IZ)” value with Escherichia coli [10] stood at 25 mm; with Micrococcus luteus [11], 29 mm; in the experiment with Cyberlindnera jadinii [12], 29 mm; in the experiment with Saccharomyces cerevisiae [13] it was 15 mm.

Turning to `CC(C)=CCC/C(C)=C/C[C@@]12CCN(C)[C@@H]1Nc1cccc(O)c12` [DEBROMOFLUSTRAMINE H], the “inhibition zone (IZ)” value with Escherichia coli [14] is recorded as 22 mm; in the experiment on Micrococcus luteus [15], 23 mm; in the experiment with Cyberlindnera jadinii [16], 28 mm; in the experiment with Saccharomyces cerevisiae [17], 16 mm.

In the case of `C=CC(C)(C)[C@@]12CCN(C)[C@@H]1N(CN1c3cc(Br)ccc3[C@]3(C(C)(C)C=C)CCN(C)[C@H]13)c1cc(Br)ccc12`, the “inhibition zone (IZ)” value in the experiment with Escherichia coli [18], with Micrococcus luteus [19], in the experiment with Cyberlindnera jadinii [20] and with Saccharomyces cerevisiae [21] was “inactive” each time.

Source of the values: ChEMBL document CHEMBL1154319, “Further studies on the chemistry of the flustra alkaloids from the bryozoan Flustra foliacea” (2009).
